Variants at the floor of the assay were thinned out.
B1: tRNA (parent)
chain: GUUCCGUUGGCGUAAUGGUAACGCGUCUCCCUCCUAAGGAGAAGACUGCGGGUUCGAGUCCCGUACGGAACG

Variants of: B1
Test: yeast fitness relative to wild type (ratio to wild type); higher = fitter; tRNA-Arg(CCU), competitive growth, 37 C, YPD
In short: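 Variants of the tRNA-Arg(CCU) gene were chemically synthesised with a 3% per-site mutation rate across 69 sites and placed at the native genomic locus in Saccharomyces cerevisiae. Six parallel replicates of the pooled strains were competed in YPD at 37°C for 24 hours, and gene amplicons from the start and end populations were read by 100-nucleotide paired-end sequencing. Darwinian fitness relative to wild type was derived from changes in genotype frequencies. Genotypes required ≥ 100 starting reads, and estimates < 0.5 were set to 0.5.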

Row | Variant | yeast fitness
1 | GUUCCGUUGGCGUUAUGGUAACGCGUCUCCCUCGUAAGGAGAAGACUGCGGGUUCGAGUCGCGUACGGACCG | ≤ 0.5
2 | GUUCCGUUGGCGUUAUGGUAACGCGUCUCCCUCCUAAGGAGAAGAAUGCGGGUUCGAGUCCCGUACGGAACG | 0.599
3 | GUUCCGUUGGCGUUAUGGUAACGCGUCUCCCUCCUAAGGAGAAGAAUGCGGGUUCGAGUCCCGUAUGGAACG | ≤ 0.5
4 | GUUCCGUUGGCGUUAUGGUAACGCGUCUCCCUCCUAAGGAGAAGAAUGCGCGUUCGUGUCCCGGACGGAACG | 0.584
5 | GUUCCGUUGGCGUUAUGGUAACGCGUCUCCCUCCUAAGGAGAAGAGUGCGGGUUCGAGUCCCAUACGGAACG | 0.53
6 | GUUCCGUUGGCGUUAUGGUAACGCGUCUCCCUCCUAAGGAGAAGAUUGCGGGUUCGAGUCCCGUACGGAACG | 0.664
7 | GUUCCGUUGGCGUUAUGGUAACGCGUCUCCCUCCUAAGGAGAAGACUGAGGGUUCGAGUCCCGUACGGAACG | 0.543
8 | GUUCCGUUGGCGUUAUGGUAACGCGUCUCCCUCCUAAGGAGAAGACUGAGGGUUCGGGUCCCGUACGGAACG | 0.542
9 | GUUCCGUUGGCGUUAUGGUAACGCGUCUCCCUCCUAAGGAGAAGACUGGGGGUUCGUGUCCCGUACGGAACG | ≤ 0.5
10 | GUUCCGUUGGCGUUAUGGUAACGCGUCUCCCUCCUAAGGAGAAGACUGCGGGUUAGAGUCCCGUACGGAACG | 0.575
11 | GUUCCGUUGGCGUUAUGGUAACGCGUCUCCCUCCUAAGGAGAAGACUGCGGGUUAGAGUCCCGUCCGGAACG | ≤ 0.5
12 | GUUCCGUUGGCGUUAUGGUAACGCGUCUCCCUCCUAAGGAGAAGACUGCGGGUUAGAGGCCCGUCCGGAACG | 0.561
13 | GUUCCGUUGGCGUUAUGGUAACGCGUCUCCCUCCUAAGGAGAAGACUGCGGGUUGGAGUCCCGUACGGAACG | 0.578
14 | GUUCCGUUGGCGUUAUGGUAACGCGUCUCCCUCCUAAGGAGAAGACUGCGGGUUCGAGUCGCGUACGGAACG | ≤ 0.5
15 | GUUCCGUUGGCGUUAUAGUAACGCGUCUCCCUCCUAAGGAGAAGUCUGCGGGUUCGACUCCCGUACGGAACG | ≤ 0.5
16 | GUUCCGUUGGCGUUAUAGUAAUGCGUCUCCCUGCUAAGGAGAAGACUGCGGGUUCGAGUCCCGUACUGAACG | 0.613
17 | GUUCCGUUGGCGUUAUAGUAAUGCGUCUCCCUCCUAAGGAGAAGACUGCGGGUUCGAGUCCAGUACGGAACG | ≤ 0.5
18 | GUUCCGUUGGCGUUAUAGUAACGCGUCUGCCUCUAAACGAGAAGACUGCGGGUUGGAGUCCCGUACGGGCCG | 0.511
19 | GUUCCGUUGGCGUUAUAGUAACGCGUCUCCUUCCUAAGGAGAAGACUGCGGGUUCGAGUCACGUACGCAACG | ≤ 0.5

Row | Variant | yeast fitness
20 | GUUCCGUUGGCGUUAUAGUAACCCGUCUUCCUCGUAAGGAGAGGCCUGCGGGUGCGAGUCCCGUACGGAACG | ≤ 0.5
21 | GUUCCGUUGGCGUUAUAGUAACCCGUCUUCCUCGUAAGGAGAAGCCUGCGGGUGCAAGUCCCGUACGGAACG | ≤ 0.5
22 | GUUCCGUUGGCGUUAUCGUAACGAGUCUCGCUCCUAAGGAGAAGACUGCGGGUUCGAGUCCCGUACGGAACG | 0.524
23 | GUUCCGUUGGCGUUAUCGUAACGAGUCUCGCUCCUAAGGAGAAGACUGCGGGUUCGGGUCCCGUACGGAACG | ≤ 0.5
24 | GUUCCGUUGGCGUUAUCGUAACGCGUCUCCCUCCUAAGGAGAAGACUGCGGGGUCGAGUCCCGUACGGAACG | 0.603
25 | GUUCCGUUGGCGUUAUGAUAACGAGUCUCCCUCAUAAGGAGAAGACUGCGGGUUCGAGUCCCGUACGGAACG | 0.53
26 | GUUCCGUUGGCGUUAUGCUAACGCGUCUCCCUCCUAAGGAGAAGACUGCGGGUUCGAGUCCCGUACGGAACG | 0.583
27 | GUUCCGUUGGCGUUAUGCUAACGCGUCUCCCUCCUAAGGAGAAGACUGCGGGUUCGAGUCCCGUACGGUACG | ≤ 0.5
28 | GUUCCGUUGGCGUUAUGCUAACGCGUCUCCCUCCUAAGGAGAAGACUGCGGGUUCGAGUCCCGUACGGAGCG | 0.715
29 | GUUCCGUUGGCGUUAUGCUAACGCGUCUUCCUCCUAUGGAGAAGACUGCGGGUUCGAGUCCCGUACGGAACG | ≤ 0.5
30 | GUUCCGUUGGCGUUAUGCUAACGCGUCUCCCUCUUAAGGAGAAGACUGCGGGUUCGAGUCCCGUACGGAACG | ≤ 0.5
31 | GUUCCGUUGGCGUUAUGCUAACGCGUCUCCCUCCUAAGCAGAAGACUGGGGGUUCGAGUCUCGUACGGAACG | ≤ 0.5
32 | GUUCCGUUGGCGUUAUGGUAACACGUCUGCCUCCUAAGGAGAAGAAUGCGGGUUGGAGUCCCGUACGAAACG | ≤ 0.5
33 | GUUCCGUUGGCGUUAUGGUAACACGUCUCCCCCCUAAGGAGAAGACUGCGGGUUCGAGUCCCGUACGGAACG | ≤ 0.5
34 | GUUCCGUUGGCGUUAUGGUAACCCGUCUCCCUCCUAAGGAGAAGACUGCGGGUUCGAGUCCCGUACGGACCG | 0.586
35 | GUUCCGUUGGCGUUAUGGUAACCCGUCUGCCUCCUAAGGAGAAGACUGCGAGUUCUAGUCCCGUACGGAACG | ≤ 0.5
36 | GUUCCGUUGGCGUUAUGGUAACCCGUCUCCCUCCUAAGGAGAAGACUGCGGGUUAGAGUCCCGUACGGAACG | 0.559
37 | GUUCCGUUGGCGUUAUGGUAACUCGUCUCCCUCCUAAGGAGAAGACUGCGGGUUCGAGUCCCGUACGGAACG | 0.59
38 | GUUCCGUUGGCGUUAUGGUAACGCAUCUCCCUCCUAAGGAGGAGACUGCGGGUUCGAGUCCCGUAGGGAACG | 0.767

— the RNAGym collection of RNA variant scans (doi:10.1126/science.aae0568)
